Screens (PubChem BioAssay)
Hits are enriched below; roughly 2.1% of the tested compounds scored in any of these assays.
Scp-1 inhibitor = Scp-1 phosphatase inhibitors, primary screen, biochemical, colorimetric, uHTS. hit rate 0.88% among 340,000. inhibition, % at 20 µM. AID 493091, 2011. Recombinant Scp1, phosphopeptide, malachite green phosphate absorbance;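 active = inhibition above about 50% at 20 µM, limit read from the data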;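 note: plate controls were DMSO wells with enzyme for no effect and wells lacking enzyme for full effect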
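Times: enzyme reaction 45 min at room temperature, colour 5 min, stabilisation 30 min. Material: SCP-1 catalytic fragment, aa 76-261. Medium: Acidic Tris acetate buffer with magnesium and detergent. Signal: colorimetric free-phosphate detection, absorbance 630 nm. Read-out basis: % inhibition of SCP-1 phosphate liberation. Reagent: Phosphorylated 17-residue peptide substrate.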
DNMT1 inh = human DNMT1 methyltransferase inhibitors, primary screen, biochemical, molecular beacon, fluorescence, HinP1I cleavage, uHTS; inhibition (reported as % activation of signal), % at 10 µM; AID 588458, 2011; hit rate 0.83% among 360,000; in the data active = inhibition above about 50%
LMPTP block = LMPTP phosphatase inhibitors, primary screen, biochemical, fluorescence intensity, uHTS | hit rate 0.22% among 360,000 | inhibition, % at 20 µM | recombinant LMPTP-A, OMFP fluorogenic substrate;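 active = compounds that cut the enzyme signal by at least half of the control window in the single-dose screen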;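 note: plate controls were DMSO wells with enzyme plus substrate for no effect and substrate without enzyme for full effect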
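Assay system: LMPTP-A enzyme. Input: 0.625 nM LMPTP-A final. Probe or stimulus: 400 µM OMFP. Compound dosing: single 20 µM dose. Schedule: 50 min dark incubation at room temperature. Detection: fluorescence intensity of OMFP turnover product. Read-out: percent inhibition versus substrate-only and uninhibited controls. Benchmarks: no-enzyme low control, uninhibited high control.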
GRK2 inh = compounds blocking aptamer binding on GRK2 – biochemical, human GRK2, bead flow cytometry, HTS, primary screen | Beta-adrenergic receptor kinase 1 (Homo sapiens), P25098 | FAM-aptamer displacement from GRK2 | inhibition of aptamer binding, % at 10 µM | hit rate 0.59% among 330,000 | AID 488847, 2010;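 active = inhibition of aptamer binding above 40%, roughly 3 SD of noise, on plates passing a quality check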;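 note: median bead fluorescence of bound FAM aptamer so fluorescent compounds give negative values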
SUMO1 PPI mod = modulators of SUMO1 protein-protein interactions, primary screen, biochemical, uHTS | SUMO1 binding to a labelled peptide, TR-FRET, 1 h | inhibition, % at 20 µM | AID 602429, 2012 | hit rate 0.33% among 360,000 | Small ubiquitin-related modifier 1 (Homo sapiens), P63165; in the data active = inhibition above about 37%
STEP inh = STEP phosphatase inhibitors, primary screen, biochemical, fluorescence intensity, uHTS; recombinant STEP, OMFP fluorogenic substrate; inhibition, % at 20 µM; hit rate 0.25% among 360,000; AID 588621, 2011;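 active = inhibition at 20 µM, scaled per plate between control wells, above about 37%, limit read from the data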;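 note: 0% = DMSO with enzyme and substrate and 100% = substrate only without enzyme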
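medium = Bis-Tris buffer pH 6.0, 2.5 mM DTT, 0.005% Tween 20 | test system = STEP (striatal-enriched tyrosine phosphatase) enzyme, cell-free | measure = normalized % inhibition | compound dosing = 20 µM, 1% DMSO | also added = 25 µM OMFP | schedule = reaction 20 min, ambient temperature | measured by = fluorescence read at 480 nm ex / 540 nm em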
Numbers without * were called inactive; nt = not tested or not shown.

SMILES	Scp-1 inhibitor	DNMT1 inh	LMPTP block	GRK2 inh	SUMO1 PPI mod	STEP inh
CCOC(=O)Cc1cc(=O)n2[nH]c(C)c(-c3ccc(Cl)cc3)c2n1	-8.0	2.6	-1.3	5.0	-0.1	-2.3
Cc1cc(N=NC(=O)c2ccccc2)ccc1O	-2.8	58.3*	-1.4	2.0	2.5	-4.1
COc1ccc(C(=O)c2[nH]c(N)c(C(=O)NCCc3c[nH]c4ccccc34)c2-c2ccc(Cl)c(F)c2)cc1	nt	nt	1.0	nt	0.0	nt
O=C1C(=O)c2cccnc2-c2ncccc21	nt	112.0*	55.8*	nt	39.1	6.8
COc1ccc(C(O)c2nc(-c3cccc4cccnc34)cs2)cc1 (centres undefined)	nt	-1.1	-0.2	nt	-16.9	-3.0
COc1ccc(CNC(=O)Cn2ccc(NC(=O)OCc3ccccc3)nc2=O)cc1	10.3	2.4	-0.9	2.0	2.7	0.4
Cc1ccc(-n2nnnc2-c2cnc(-c3cccnc3)nc2C(F)(F)F)cc1	-3.6	-3.1	-0.6	5.0	-2.8	1.8
Cc1cc(N)c2cc(NC(=O)/C=C/c3ccccc3Cl)ccc2n1	-5.4	52.8*	19.8	0.0	88.7*	5.8
NS(=O)(=O)c1ccc(N/N=C/c2ccc(O)c(O)c2O)c([N+](=O)[O-])c1	48.0	-5.0	65.2*	nt	14.3	5.1
Cc1c(C(=O)N(C)Cc2ccc(F)cc2)sc(=O)n1Cc1ccc(Cl)c(Cl)c1	nt	-3.5	1.5	nt	-2.2	0.1
CCC(C)[C@H]1CNC(=O)C(=O)N1CC1CCCCC1 (some centres undefined)	nt	nt	6.1	nt	46.6*	nt
COc1ccc(N=C2S/C(=C\c3ccc(OCC(=O)O)cc3)C(=O)N2CCc2c[nH]c3ccccc23)cc1	20.9	-21.4	40.4	nt	97.9*	96.4*
COc1cc(/C=C2\SC(N)=NC2=O)ccc1OCC(=O)Nc1ccc(C)cc1	6.1	53.6*	-0.4	3.0	6.1	-2.2
CC(=O)Nc1ccc(S(=O)(=O)N(CC(=O)NCC2CCCO2)Cc2ccccc2Cl)cc1 (centres undefined)	nt	2.6	-0.5	nt	1.0	-1.5
COc1ccc(C2=CC3=C(Br)C(=O)C(C)(OC(=O)c4ccco4)C(=O)C3=CO2)cc1 (centres undefined)	20.6	33.3	2.2	3.0	32.0	0.0
COc1ccc2cc(C(=O)N/N=C/c3sc4ccccc4c3O)ccc2c1	85.4*	-8.3	50.8*	4.0	-24.9	17.6
COc1ccc(OC)c(COC(=O)c2cccc(S(=O)(=O)N3CCCCC3)c2)c1	-1.1	0.8	3.3	2.0	1.4	-2.1
CC(=O)c1cccc(NC(=O)/C=C/c2ccc(S(=O)(=O)N3CCOCC3)cc2)c1	-7.3	0.4	0.3	96.0*	-21.5	4.3
O=C(Nc1ccc2c(c1)OCO2)c1cc(-c2ccc(O)cc2)on1	-10.1	-11.1	0.6	0.0	38.8*	-3.0
CC(C)NC(=O)CN1CCN(C(c2cc3ccccc3o2)c2nnnn2C(C)(C)C)CC1 (centres undefined)	nt	nt	-0.8	nt	3.1	nt
CCOc1cc(/C=C2\C(=O)N(c3ccc(C(N)=O)cc3)N=C2C)ccc1OC(=O)c1cccs1	22.1	30.2	17.9	0.0	74.5*	31.8
COc1ccc(C2=CC3=C(Br)C(=O)C(C)(OC(=O)c4cccs4)C(=O)C3=CO2)cc1 (centres undefined)	9.3	-8.9	0.5	6.0	44.0*	1.9
CC1(C(=O)NS(=O)(=O)c2cccc(OC(F)F)c2)CCN1C(=O)c1cccc(F)c1 (centres undefined)	nt	2.8	4.3	nt	0.2	-5.8
COc1cccc(Cn2c(C(C)n3c(C)nc4ccccc43)nc3ccccc32)c1 (centres undefined)	nt	nt	-1.1	nt	0.3	nt
CCOc1nc(OCC)c2[nH]c(C(=O)O)c(Br)c2n1	-7.6	6.5	-1.4	nt	-0.5	-1.7
SMILES	Scp-1 inhibitor	DNMT1 inh	LMPTP block	GRK2 inh	SUMO1 PPI mod	STEP inh
COc1cccc(CN(C)CCCn2cnc(C(=O)Nc3ccc(C)c(C)c3)n2)c1	-8.3	3.2	0.0	nt	8.6	-3.0
CCCNC(=O)COC(=O)/C=C/c1ccco1	11.9	14.2	-0.4	14.0	-12.0	0.4
O=C1C=CC2=C3c4cc(O)c(O)cc4CC3(O)COC2=C1O (centres undefined)	42.0	91.2*	67.0*	nt	58.0*	10.9
O=[N+]([O-])c1c(Nc2ccc(O)cc2)cc(Cl)c2nonc12	-12.5	27.4	0.4	1.0	-23.2	48.6*
Cc1ccc(Cl)cc1N1CCN(C(=O)c2cc3c(=O)n(C)c4ccccc4c3n2C)CC1	-8.0	-5.6	7.3	7.0	48.3*	1.5
Cc1nn(CC(=O)NCCN2CCOCC2)c(=O)c2cc3sccc3n12	-13.3	0.6	-0.6	2.0	-4.1	-2.5
Cc1ccc(N=Nc2c(N)[nH]n3c(=O)cc(-c4ccccc4)nc23)cc1	36.1	-24.7	70.1*	0.0	-8.6	21.2
Cc1cccc(-c2cccc3nccn23)c1	nt	3.1	-0.6	nt	-2.1	2.1
CCOc1ccccc1OCC(=O)NC1CCSc2ccccc21 (centres undefined)	nt	3.8	0.4	nt	3.0	1.4
Cc1cc(N2CCCCC2)nc(-c2ccc(Br)cc2)n1	-3.6	-3.8	3.6	0.0	44.8*	-0.3
C=CC#CC[N+]1(CC#Cc2ccccc2)CCOCC1	8.9	-30.1	52.1*	nt	36.6*	5.1
Oc1cc2c(cc1O)C1c3ccc(O)c(O)c3OCC1(O)C2 (centres undefined)	60.9*	9.7	3.2	0.0	9.6	4.0
COc1ccc(Cn2c(-c3ccco3)nc3oc4ccccc4c(=O)c3c2=O)cc1	33.3	2.1	3.6	21.0	-4.7	-1.9
O=C(Nc1ccc2oc(-c3ccncc3)nc2c1)c1ccco1	45.7	-1.4	4.0	1.0	22.9	2.4
CCOC(=O)c1c(N)n(C2CC(C)(C)NC(C)(C)C2)c2nc3ccccc3nc12	-5.5	28.7	2.9	0.0	-10.3	0.1
O=C(Nc1ccc(S(=O)(=O)N2CCOCC2)cc1)C1CC1	-5.8	1.8	0.5	0.0	0.1	-1.7
C/C(CC(=O)NCc1ccco1)=N\NC(=O)C(c1ccccc1)c1ccccc1	-3.0	-1.6	1.7	1.0	49.2*	-1.9
N=C(N)c1ccc(/C=C/c2ccc(C(=N)N)cc2O)cc1	-5.1	-7.3	65.0*	0.0	77.8*	0.0
CC(C)C(=O)NNS(=O)(=O)c1ccccc1	3.5	2.8	-0.9	0.0	44.0*	1.5
